Results as given in PMC5477238 (Clinical cancer research : an official journal of the …, 2016).

Experiments:
[1] = tested on: TT cells (RET C634W); assay: Cell viability assay; assay type: cell-based; details: Homo sapiens, 96 h, read-out: IC50 (cell viability)
[2] = tested on: RET-rearranged lung cancers; details: cited from earlier work
[3] = tested on: phospho-RET, phospho-PLCγ, phospho-ERK, phospho-MEK in LC-2/ad cells; assay: Western blot of RET pathway phosphorylation; assay type: cell-based, human; details: 50 nmol/L to 5 μmol/L, 2 hours
[4] = tested on: LC-2/ad cells; assay: Apoptosis assay; assay type: cell-based, human; details: 24-hour incubation
Procedure, shortened: (§1)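 Cells kept in F-12K or RPMI with 10% (vol/vol) FBS at 37°C in humidified 5% CO2. They were split into 10-cm dishes and, 24 hours later, exposed to a range of test compound concentrations for 24 hours. Lysates were prepared in RIPA buffer. Cleaved caspase-3 and cleaved PARP were detected by standard Western blotting.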

[5] = tested on: LC-2/ad cells (CCDC6-RET); assay: Cell viability assay; assay type: cell-based; details: Homo sapiens, 72 h, read-out: IC50 (cell viability)
[6] = tested on: TT cells; assay: Apoptosis assay; assay type: cell-based, human; details: 24-hour incubation
Procedure, shortened: as §1

[7] = tested on: HUVEC cells; details: at 1 μmol/L; cited from earlier work

Row | SMILES | IC50 [1] | patients requiring a dose reduction due to drug-related toxicities ([2]; phase II study) | overall response rate ([2]; phase II trial) | ERK and MEK phosphorylation [3] | apoptosis (cleaved caspase-3 and cleaved PARP) [4] | IC50 [5] | apoptosis (cleaved caspase-3 and cleaved PARP) [6] | growth inhibitory activity toward HUVEC cells [7]
1 | COc1cc2nccc(Oc3ccc(NC(=O)C4(C(=O)Nc5ccc(F)cc5)CC4)cc3)c2cc1OC [cabozantinib] | 0.077 µM | approximately two thirds | 28% | able to decrease phospho-ERK and phospho-MEK at as low as 50 nmol/L | induced apoptosis | 0.098 µM | no cleavage of caspase-3 and PARP | 
2 | CCc1cc2c(cc1N1CCC(N3CCOCC3)CC1)C(C)(C)c1[nH]c3cc(C#N)ccc3c1C2=O [alectinib] | 0.09 µM |  |  | neither RXDX-105 nor alectinib treatment showed detectable change | induced apoptosis | 0.204 µM | no cleavage of caspase-3 and PARP was seen in the TT cells, except for the higher doses of alectinib | 
3 | COc1cc2ncnc(Oc3cccc(NC(=O)Nc4cc(C(C)(C)C(F)(F)F)on4)c3)c2cc1OC.Cl [RXDX-105, 1-(3-(6,7-dimethoxyquinazolin-4-yloxy)phenyl)-3-(5-(1,1,1-trifluoro-2-methylpropan-2-yl)isoxazol-3-yl)urea hydrochloride] |  |  |  |  | induced apoptosis |  | no cleavage of caspase-3 and PARP | no growth inhibitory activity
